Measured values reported in paper PMC6178977 (Advanced functional materials, 2017).
pIC50: −log10 of the molar value.

What was measured:
[1] = cited from earlier work
HCT116 cells = test: In vitro cytotoxicity, 72 h treatment; assay type: cell-based; settings: Homo sapiens, HCT-116, 72 h
Colo 205 cells = test: In vitro cytotoxicity, 72 h treatment; assay type: cell-based; settings: Homo sapiens, COLO 205, 72 h
[2] = test system: subcutaneous HCT-116 xenograft; test: Tumor regression in subcutaneous HCT-116 xenograft model; assay type: in vivo, mice
[3] = Pyrene fluorescence assay; assay type: physicochemical
How it was run: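 Pyrene served as fluorescent probe across a dilution series of polypeptide or conjugate. The I₁/I₃ ratio (370−373 nm peak over 381−384 nm peak) was plotted against polypeptide concentration. CAC was taken from the sigmoidal transition, which reflects nanoparticle disassembly and release of pyrene into the aqueous phase.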

Row | Molecule | plasma half-life [1] | pIC50 (HCT116 cells) | pIC50 (Colo 205 cells) | tumor volume lower than PBS treated animals ([2]; 12 days after treatment) | median survival time ([2]; HCT-116 xenograft, 25 mg.kg^−1 day 0, 2, 4, Kaplan–Meier, n=6) | CAC (critical aggregation concentration) [3]
1 | Nc1ccn([C@@H]2O[C@H](CO)[C@@H](O)C2(F)F)c(=O)n1 [GEM, gemcitabine] | ~ 10 minutes | 8.39 | 7.33 | ~ 3 fold | 21 days | 
2 | (VPGAG)160–(YG)6–(CGG)8 [ATBP] |  |  |  |  |  | 3.6 µM
